Experimental data as given in ChEMBL document CHEMBL4627371, “Discovery of novel heat shock protein (Hsp90) inhibitors based on luminespib with potent antitumor activity” (Bioorg Med Chem Lett, 2020).

Assays:
[1] = Toxicity in BALB/c nu/nu mouse xenografted with human A2780 cells assessed as effect on body weight at 50 mg/kg, iv administered 3 times a week for 3 weeks starting from 5 to 6 days post tumor inoculation; assay type: organism-based; details: in vivo
Procedure, shortened: (§1)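 Human A2780 ovarian adenocarcinoma cells were cultured and implanted into BALB/c-nu/nude mice, n = 6 per group. Tumor size and volume were measured 5 or 6 days later. Compounds were suspended in 1% carboxymethyl cellulose and given intravenously. Deaths and body weight were monitored. Tumor growth inhibition = [1 − (mean treated tumor volume)/(mean control tumor volume)] × 100%.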

NCI-H1975 = test: Antitumor activity against human NCI-H1975 cells xenografted in BALB/c athymic nu/nu mouse assessed as tumor growth inhibition at 150 mg/kg, iv administered once a week for 3 weeks relative to control; details: 504 h, read-out: TGI
[2] = Toxicity in BALB/c athymic nu/nu mouse xenografted with human NCI-H1975 cells assessed as effect on body weight at 150 mg/kg, iv administered once a week for 3 weeks; assay type: organism-based; details: in vivo, 504 h
[3] = Toxicity in BALB/c athymic nu/nu mouse xenografted with human NCI-H1975 cells assessed as mouse death at 150 mg/kg, iv administered once a week for 3 weeks; assay type: organism-based; details: in vivo, 504 h
[4] = Toxicity in BALB/c nu/nu mouse xenografted with human A2780 cells assessed as mouse death at 50 mg/kg, iv administered 3 times a week for 3 weeks starting from 5 to 6 days post tumor inoculation; assay type: organism-based; details: in vivo; procedure, shortened: as §1
A2780 [5] = test: Cytotoxicity against human A2780 cells assessed as cell growth inhibition; assay type: functional, cell-based
A2780 [6] = test: Antitumor activity against human A2780 cells xenografted in BALB/c nu/nu mouse assessed as tumor growth inhibition at 50 mg/kg, iv administered 3 times a week for 3 weeks starting from 5 to 6 days post tumor inoculation relative to control; assay type: functional; details: read-out: TGI; procedure, shortened: as §1
HCT-116 = test: Cytotoxicity against human HCT116 cells assessed as cell growth inhibition; assay type: functional, cell-based

With CCNC(=O)c1noc(-c2cc(C(C)C)c(O)cc2O)c1-c1ccc(CN2CCOCC2)cc1 [LUMINESPIB] as the compound, how does the Activity [1] read?
Its Activity is “Non-Toxic”.

And the inhibition in vivo at 150 mg/kg (NCI-H1975)?
The inhibition in vivo at 150 mg/kg was 43.5%.

What about the Activity [2] of the same compound?
The Activity was “Non-Toxic”.

What about the Activity [3] of the same compound?
Its Activity is “Non-Toxic”.

What about the Activity [4] of the same compound?
Its Activity is “Non-Toxic”.

And the IC50 (A2780 [5])?
Its IC50 is 6 nM.

And the inhibition in vivo at 50 mg/kg (A2780 [6])?
The inhibition in vivo at 50 mg/kg was 48%.

What about the IC50 (HCT-116) of the same compound?
Its IC50 is 20 nM.
